Screening data (PubChem BioAssay)
LEDGF integ inh: blocks HIV-1 LEDGF/p75-dependent DNA integration. TR-FRET IN-LEDGF/p75 DNA integration, Eu/Cy5. inhibition, % at 3.7 µM. 0.64% of 370,000 active. AID 743269;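 active = inhibition above the screen-wide mean plus 3 SD, cut at about 13% in these data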;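 note: signal is the Cy5 over europium emission ratio at 671 and 618 nm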
UHRF1 binding: human UHRF1 methylated DNA binding inhibitors. Q96T88. UHRF1 binding to methylated oligo, TR-FRET. inhibition, % at 4.4 µM. 0.75% of 370,000 active;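 note: UHRF1 SRA domain binding a hemimethylated CpG hairpin DNA probe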
MBD2 DNA inh: inhibitors of human MBD2 binding to methylated oligonucleotide. Q9UBB5. TR-FRET. inhibition, % at 4.4 µM. 0.31% of 370,000 active. AID 686964; in the data active = inhibition above about 13%
Rin1-Abl PPI inh: inhibitors of human Rin1-Abl protein interaction; inhibition, % at 7.35 µM; 0.4% of 360,000 active; P00519+Q13671; AID 588664; TR-FRET Rin1/Abl binding, biochemical; in the data active = inhibition above about 5%, passing the limit was not always enough
TDP2 absorb: TDP2 (human) inhibition, absorbance primary screen. O95551. recombinant TDP2, T5PNP hydrolysis, p-nitrophenol absorbance 415 nm. inhibition, % at 12.8 µM. 0.34% of 370,000 active;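 active = inhibition above the mean of all tested compounds plus 3 SD, set per campaign, cut at about 25% in these data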
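System – recombinant human TDP2 · Quantity – TDP2 enzyme at 120 nM final · Doses – single concentration, 12.8 µM nominal, with 1% DMSO · Incubation – 2 h at 37 °C · Measured by – epi absorbance of p-nitrophenol freed from T5PNP by hydrolysis · Read-out – % inhibition relative to enzyme-containing and enzyme-free wells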
UHRF1 DNA bind: inhibits human UHRF1 binding to methylated oligonucleotide, MBD2 counter-screen; shares compounds with MBD2 DNA inh; TR-FRET; inhibition, % at 4.4 µM; 25% of 1,000 active;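 note: UHRF1 SRA domain binding a labeled hemimethylated CpG hairpin DNA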
MBD2 DBD conf: confirmation of human MBD2-DBD methylated oligonucleotide binding inhibitors | 26% of 1,000 active | inhibition, % at 4.4 µM | AID 720531 | TR-FRET MBD2-DBD binding to methylated oligonucleotide | shares compounds with MBD2 DNA inh; in the data active = inhibition above about 14%
Numbers stand for hits; i = inactive; nt = no result shown. A selection: hits, their analogues and other compounds. The true share with any hit is near 1.9%. Cut-off read from the data, not from the text of the source, unless noted: active = inhibition above about 21%; inactive = the rest.

SMILES | LEDGF integ inh | UHRF1 binding | MBD2 DNA inh | Rin1-Abl PPI inh | TDP2 absorb | UHRF1 DNA bind | MBD2 DBD conf
C[N+]1(CC(=O)NNc2c3ccccc3nc3ccccc23)CCOCC1 | i | 28.8 | 40.0 | nt | i | 34.5 | 30.6
Cc1cc(C)n(C(=O)/C(C#N)=C/N(C)C)n1 | i | i | 38.7 | i | i | i | i
COc1cccc(CNC(=O)Cn2c(-c3ccccc3)cc(C(C)=O)c2C)c1OC | i | i | i | nt | i | nt | nt
Cc1cc(C)n(/C(=C/N(C)C)C(=O)c2ccccc2)n1 | i | i | i | i | i | nt | nt
COc1ccccc1C(=O)NC1CCCCN(Cc2cccc(C(F)(F)F)c2)C1=O (configuration not stated) | i | i | i | nt | i | nt | nt
CN1CCN(C(=O)c2cc3c(s2)-c2ccccc2S(=O)(=O)C3)CC1 | i | i | i | i | i | nt | nt
COc1ccc(C(=O)N2CCC(CCC(=O)Nc3cccc(C)c3)CC2)cc1 | i | i | i | i | i | nt | nt
CC(C)(C)Nc1scc(-c2ccccc2)[n+]1-c1ccccc1 | i | i | 18.0 | i | i | i | i
COc1ccc(C(c2c(C)n(C)n(-c3ccccc3)c2=O)c2c(C)n(C)n(-c3ccccc3)c2=O)cc1OC | i | i | i | i | i | nt | nt
Cc1cccc(N2C(=O)CC(Sc3nc(C)c4c(n3)CCCC4)C2=O)c1 (configuration not stated) | i | i | 13.6 | i | i | i | i
O=C(CSc1nc2ccccc2nc1N1CCOCC1)NCc1ccc(Cl)cc1Cl | i | i | i | nt | i | nt | nt
COc1cccc(CNC(=O)C2(C)Oc3ccccc3NC2=O)c1 (configuration not stated) | i | i | 60.8 | i | i | i | i
O=C(NCc1ccc(C(=O)N2CCCC2)cc1)c1cccc(Br)c1 | i | i | i | nt | i | nt | nt
CC1(C)Cc2c(c(N3CCOCC3)nc3sc4c(NCCN)ncnc4c23)CO1 | i | i | i | i | i | nt | nt
CCN(CC)C(=S)NC(=O)c1ccc(F)cc1 | i | i | 26.7 | i | i | i | i
CCOC(=O)C1=C(COC(=O)C2CC(=O)N(c3ccc(C)cc3)C2)NC(=O)NC1C (configuration not stated) | i | 37 | 14 | i | i | i | i
Nn1c(SCC(=O)Nc2cccc3ccccc23)nnc1-c1cc(-c2ccccc2)n[nH]1 | i | i | i | nt | i | nt | nt
COc1ccc(N2CCN(CCNS(=O)(=O)c3c(C(C)C)cc(C(C)C)cc3C(C)C)CC2)cc1 | i | i | i | nt | i | nt | nt
COC1=C[C@H](C(=O)NCc2ccccn2)[C@H](C)[C@@H](c2ccccc2)CC1=O | i | i | i | nt | i | nt | nt
CCC(C)[C@H](NC(=O)NC1CCN(Cc2ccccc2)CC1)C(=O)OC (some centres not stated) | i | i | 15.1 | i | i | i | i
COc1ccccc1CNC(=O)C1(C)Oc2cccnc2NC1=O (configuration not stated) | i | i | i | i | i | nt | nt
CCOC(=O)[C@]12CCC=C1N(Cc1ccco1)C(=O)[C@H](CC(=O)N1CCC(c3ccccc3)CC1)C2 | i | i | 15.1 | nt | i | i | i
CC(C)Oc1ccc2nnnn2n1 | i | 22 | 14 | i | i | i | i
CC(c1ccccc1)n1cc(C(=O)NCCCN2CCCC2)nn1 (configuration not stated) | i | i | i | nt | i | nt | nt
COc1ccc(-c2oc3ncnc(NCCCN(C)C)c3c2-c2ccc(OC)cc2)cc1 | i | i | 15 | i | i | i | i
SMILES | LEDGF integ inh | UHRF1 binding | MBD2 DNA inh | Rin1-Abl PPI inh | TDP2 absorb | UHRF1 DNA bind | MBD2 DBD conf
CC[C@]12c3[nH]c4ccccc4c3CCN1C(=O)C(CC(=O)NC/C=C(\C)CCC=C(C)C)C[C@@H]2C(=O)N1CCN(C(=O)c2ccco2)CC1 (some centres not stated) | i | i | i | i | i | nt | nt
COC(=O)C1CCN(C(=O)COC(=O)c2ccc(N3CCCC3=O)cc2)CC1 | i | i | 14 | i | i | i | i
COc1ccc(NC(=O)COC(=O)CC23CC4CC(CC(C4)C2)C3)c([N+](=O)[O-])c1 | i | i | 46 | i | i | i | i
O=C(C1COc2ccccc2O1)N1CCOCC1 (configuration not stated) | i | i | 13.5 | i | i | i | i
O=C(O)c1ccc(-n2cccc2/C=N\NC(=O)c2cc3cc(Br)ccc3o2)cc1 | i | 61.6 | 32.8 | i | i | 65.6 | 40.8
COc1ccc(S(=O)(=O)N(C)C[C@@H]2Oc3cc(C#CC4CCCCC4)ccc3S(=O)(=O)N([C@@H](C)CO)C[C@@H]2C)cc1 | i | 27 | 17 | i | i | i | i
Cc1ccc2cccc(OCC(=O)Nc3cccc(S(=O)(=O)N4CCCC4)c3)c2n1 | i | i | 17.3 | i | i | i | i
NS(=O)(=O)c1ccc(NC(CNS(=O)(=O)c2ccccc2)c2ccccc2)cc1 (configuration not stated) | i | i | 13.8 | i | i | i | i
CCCS(=O)(=O)NC(=O)C1(C)CCN(C(=O)c2cc(F)cc(F)c2)C1 (configuration not stated) | i | i | i | i | i | nt | nt
CCc1nc2c(OCc3cccc(OC)c3)cccn2c1N(C)C(=O)c1ccccc1F | i | i | 25.7 | i | i | i | i
NS(=O)(=O)c1ccc(CCNC(=O)c2ccc3nccnc3c2)cc1 | i | i | 15 | i | i | 34 | 26
Cc1nnc(SCC(=O)Nc2c(Cl)cccc2Cl)[nH]c1=O | i | i | i | i | i | nt | nt
Cc1ccc(CNC(=O)c2nnn(-c3cccc(C)c3)c2N)cc1 | i | 28 | 15 | i | i | i | i
O=C(C1COc2ccccc2O1)N1CCN(c2ccccc2)CC1 (configuration not stated) | i | i | i | i | i | nt | nt
COc1ccc(Cc2nnc(NC(=O)C3CCCO3)s2)cc1 (configuration not stated) | i | i | 15.3 | i | i | i | i
COc1ccc(C#Cc2ccc3c(c2)O[C@H](CN(C)S(=O)(=O)c2ccccc2F)[C@H](C)CN([C@H](C)CO)S3(=O)=O)cc1 | i | i | i | i | i | nt | nt
O=C(NC1CCC1)c1ccc(C#Cc2cccc(F)c2)nc1 | i | i | 17 | nt | i | i | i
CC(=O)Oc1cccc(/C=c2\sc3nc(-c4ccco4)nn3c2=O)c1 | i | i | i | i | i | nt | nt
NS(=O)(=O)c1ccc(-c2c(-c3ccccc3)sc3ccccc23)cc1 | i | 22 | 14 | i | i | i | i
C=CCN1[C@@H](CC(C)C)COc2cccc(F)c2S1(=O)=O | i | i | i | nt | i | nt | nt
Cc1cc(C(=O)COC(=O)c2cc(Cl)c(O)c(Cl)c2)c(C)n1C | 43 | 33 | 17 | i | i | i | i
CC(=O)Nc1cccc(-c2cc(C(C)=O)c3n(c2=O)CCC3)c1 | i | i | i | nt | i | nt | nt
